Converted amounts (≈) assume the structure as drawn.
system: Mycobacterium tuberculosis; test: Antitubercular activity against Mycobacterium tuberculosis 90-221387; type: functional
In short: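 Agar proportion method on Middlebrook 7H10 with OADC; compounds serially diluted into molten agar (50-56 °C) to final 100 to 0.8 µg/mL. Inoculum from colonies in 7H9 broth, adjusted to McFarland no. 1, diluted 10-2; 33 µL spotted per quadrant. Incubated 35 °C, 10% CO2, 2 weeks; MIC = lowest concentration completely inhibiting growth.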

First: COc1cc(C=O)ccc1O [VANILLIN]
Second: COc1cc(C=O)cc(OC)c1O [SYRINGALDEHYDE]
The MIC of the first is 1.7-fold lower: 82.2 µM (≈ 12.5 µg/mL) for the first, 137 µM (≈ 25 µg/mL) for the second.

Compared with `C#CCCCCCCCCC/C=C1/C(=O)O[C@@H](C)[C@H]1O` [LINCOMOLIDE B], `C=C1OC(=O)/C(=C/CCCCCCCCCCCCC)[C@@H]1O` [ISOOBTUSILACTONE A] is 2.2-fold higher in MIC: 10.2 µM (≈ 2.83 µg/mL) for the first, 22.5 µM (≈ 6.93 µg/mL) for the second.

Compared with `CC(=O)c1ccc(C)o1`, `O=C(O)c1ccc(O)c(O)c1` [PROTOCATECHUIC ACID] is 2-fold higher in MIC: 323 µM (≈ 40 µg/mL) for the first, 649 µM (≈ 100 µg/mL) for the second.

Going from `CCCCCCCCCCCCC/C=C1/C(=O)O[C@@]2(C)O[C@H](CCCCCCCCCCCCC)O[C@@H]12` [KOTOLACTONE A] to `CCCCCCCCCCCCCCCCCCCCCCCCCCCC(O)O` [KOTODIOL], the MIC rises from 40.1 µM (≈ 20.9 µg/mL) to 117 µM (≈ 50.1 µg/mL) (2.9-fold).

First: CCCCCCCCCCCC(=O)O [DODECANOATE]
Second: O=C(O)c1ccccc1 [BENZOIC ACID]
The MIC of the first is 5.2-fold lower: 62.5 µM (≈ 12.5 µg/mL) for the first, 328 µM (≈ 40 µg/mL) for the second.

Going from `CO[C@H]1/C=C/O[C@@]2(C)Oc3c(C)c(O)c4c(O)c(c(/C=N/N5CCN(C)CC5)c(O)c4c3C2=O)NC(=O)/C(C)=C\C=C\[C@H](C)[C@H](O)[C@@H](C)[C@@H](O)[C@@H](C)[C@H](OC(C)=O)[C@@H]1C` [RIFAMPIN] to `COc1cc([C@H]2OC[C@H]3[C@@H]2CO[C@@H]3c2cc(OC)c(O)c(OC)c2)cc(OC)c1O` (racemic) [SYRINGARESINOL], the MIC rises from 0.24 µM (≈ 0.198 µg/mL) to 239 µM (≈ 100 µg/mL) (1000-fold).

First: COc1cc(OC)c2c(c1)O[C@H](c1ccc(O)c(OC)c1)[C@H](O)C2
Second: O=Cc1ccc(O)cc1 [4-HYDROXYBENZALDEHYDE]
The MIC of the first is 2.4-fold lower: 151 µM (≈ 50.1 µg/mL) for the first, 369 µM (≈ 45 µg/mL) for the second.
